Results as given in ChEMBL document CHEMBL1250467, “Design, synthesis, and anticonvulsant activity of new N-Mannich bases derived from spirosuccinimides and spirohydantoins” (Bioorg Med Chem, 2010).
The source made the active and inactive calls. The calls are words filed in the database; no cut-off is given here.

Tests used:
Mus musculus [1] = experiment: Neurotoxicity in ip dosed CF1 albino mouse assessed as dose required to cause toxicity after 0.5 hrs by rotarod test; format: organism-based; details: in vivo
Method in brief: (§1)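 Male CF-1 mice; compounds suspended in 0.5% methylcellulose/water and injected ip at 30, 100 and 300 mg/kg. MES, scPTZ (pentylenetetrazole 85 mg/kg sc at the test time) and rotarod neurotoxicity were scored at 0.5 and 4 h. Value is the lowest dose active or toxic in half or more of the animals; signs such as ataxia or tremor were recorded.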

Mus musculus [2] = experiment: Neurotoxicity in ip dosed CF1 albino mouse assessed as dose required to cause toxicity after 4 hrs by rotarod test; format: organism-based; details: in vivo; method in brief: as §1
Mus musculus [3] = experiment: Anticonvulsant activity in CF1 albino mouse assessed as protection against subcutaneous pentylenetetrazole-induced seizures at 300 mg/kg, ip after 4 hrs; format: functional, organism-based; design: dose 300 mg/kg; method in brief: as §1
Mus musculus [4] = experiment: Anticonvulsant activity in CF1 albino mouse assessed as protection against maximal electroshock-induced seizures at 300 mg/kg, ip after 0.5 hrs; format: functional, organism-based; design: dose 300 mg/kg; method in brief: as §1
Mus musculus [5] = experiment: Anticonvulsant activity in ip dosed CF1 albino mouse assessed as dose required to protect against maximal electroshock-induced seizures after 4 hrs; format: functional; method in brief: as §1
Mus musculus [6] = experiment: Anticonvulsant activity in CF1 albino mouse assessed as protection against subcutaneous pentylenetetrazole-induced seizures at 300 mg/kg, ip after 0.5 hrs; format: functional, organism-based; design: dose 300 mg/kg; method in brief: as §1
Rattus norvegicus [7] = experiment: Anticonvulsant activity in po dosed Sprague-Dawley rat assessed as protection against subcutaneous pentylenetetrazole-induced seizures; format: functional
Method in brief: (§2)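 Male Sprague–Dawley rats dosed orally (0.5% methylcellulose/water suspension), groups of eight, tested at the previously estimated time of peak effect. Doses varied until at least three points lay in the 10–90% range of protection (MES, scPTZ) or minimal rotarod neurotoxicity. ED50/TD50 with 95% confidence intervals came from regression; PI = TD50/ED50.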

Mus musculus [8] = experiment: Anticonvulsant activity in ip dosed CF1 albino mouse assessed as dose required to protect against subcutaneous pentylenetetrazole-induced seizures after 0.5 hrs; format: functional; method in brief: as §1
Rattus norvegicus [9] = experiment: Anticonvulsant activity in Sprague-Dawley rat assessed as protection against maximal electroshock-induced seizures at 30 mg/kg po after 0.25 hrs; format: functional
Method in brief: (§3)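 Male Sprague–Dawley rats, four per group, given 30 mg/kg orally as a 0.5% methylcellulose/water suspension. MES protection scored at 0.25, 0.5, 1, 2 and 4 h after dosing, motor impairment checked in parallel; data are the number of the four rats protected.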

[10] = Displacement of [3H]batrachotoxin from neurotoxin site 2 of voltage-gated sodium channel in rat forebrain tissue
Rattus norvegicus [11] = experiment: Anticonvulsant activity in Sprague-Dawley rat assessed as protection against maximal electroshock-induced seizures at 30 mg/kg po after 4 hrs; format: functional; method in brief: as §3
Mus musculus [12] = experiment: Neurotoxicity in CF1 albino mouse at 300 mg/kg, ip after 4 hrs by rotarod test; format: toxicity, organism-based; design: dose 300 mg/kg, route intraperitoneal; details: in vivo; method in brief: as §1
Mus musculus [13] = experiment: Anticonvulsant activity in ip dosed CF1 albino mouse assessed as dose required to protect against subcutaneous pentylenetetrazole-induced seizures after 4 hrs; format: functional; method in brief: as §1
Rattus norvegicus [14] = species: Rattus norvegicus; experiment: Protection index, ratio of TD50 for Sprague-Dawley rat by rotarod test to ED50 for Sprague-Dawley rat by maximal electroshock test; format: functional; method in brief: as §2
[15] = Neurotoxicity in po dosed Sprague-Dawley rat by rotarod test; format: toxicity, organism-based; details: in vivo; method in brief: as §2
Rattus norvegicus [16] = experiment: Anticonvulsant activity in Sprague-Dawley rat assessed as protection against maximal electroshock-induced seizures at 30 mg/kg po after 1 hr; format: functional; method in brief: as §3
Mus musculus [17] = experiment: Anticonvulsant activity in ip dosed CF1 albino mouse assessed as dose required to protect against maximal electroshock-induced seizures after 0.5 hrs; format: functional; method in brief: as §1
Rattus norvegicus [18] = experiment: Anticonvulsant activity in Sprague-Dawley rat assessed as protection against maximal electroshock-induced seizures at 30 mg/kg po after 2 hrs; format: functional; method in brief: as §3
Rattus norvegicus [19] = experiment: Anticonvulsant activity in po dosed Sprague-Dawley rat assessed as time required to peak protection against seizures; format: functional
Rattus norvegicus [20] = experiment: Anticonvulsant activity in po dosed Sprague-Dawley rat assessed as protection against maximal electroshock-induced seizures; format: functional; method in brief: as §2
Rattus norvegicus [21] = experiment: Anticonvulsant activity in Sprague-Dawley rat assessed as protection against maximal electroshock-induced seizures at 30 mg/kg po after 0.5 hrs; format: functional; method in brief: as §3
Rattus norvegicus [22] = experiment: Anticonvulsant activity in Sprague-Dawley rat assessed as protection against subcutaneous pentylenetetrazole-induced seizures at 50 mg/kg po after 4 hrs; format: functional
Method in brief: (§4)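 Oral fixed dose of 50 mg/kg in male Sprague–Dawley rats (0.5% methylcellulose/water suspension), four rats per group. Pentylenetetrazole 70 mg/kg given sc at each test time (0.25, 0.5, 1, 2, 4 h); protection from clonic seizures counted per four rats, with motor impairment studied in parallel.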

Rattus norvegicus [23] = experiment: Anticonvulsant activity in Sprague-Dawley rat assessed as protection against subcutaneous pentylenetetrazole-induced seizures at 50 mg/kg po after 0.25 hrs; format: functional, organism-based; design: dose 50 mg/kg; method in brief: as §4
Mus musculus [24] = experiment: Anticonvulsant activity in CF1 albino mouse assessed as protection against maximal electroshock-induced seizures at 300 mg/kg, ip after 4 hrs; format: functional, organism-based; design: dose 300 mg/kg; method in brief: as §1
Rattus norvegicus [25] = experiment: Anticonvulsant activity in Sprague-Dawley rat assessed as protection against subcutaneous pentylenetetrazole-induced seizures at 50 mg/kg po after 1 hr; format: functional; method in brief: as §4
Rattus norvegicus [26] = experiment: Anticonvulsant activity in Sprague-Dawley rat assessed as protection against subcutaneous pentylenetetrazole-induced seizures at 50 mg/kg po after 2 hrs; format: functional; method in brief: as §4
Rattus norvegicus [27] = experiment: Anticonvulsant activity in Sprague-Dawley rat assessed as protection against subcutaneous pentylenetetrazole-induced seizures at 50 mg/kg po after 0.5 hrs; format: functional; method in brief: as §4
Mus musculus [28] = experiment: Neurotoxicity in CF1 albino mouse at 300 mg/kg, ip after 0.5 hrs by rotarod test; format: toxicity, organism-based; design: dose 300 mg/kg, route intraperitoneal; details: in vivo; method in brief: as §1
Mus musculus [29] = experiment: Anticonvulsant activity in CF1 albino mouse assessed as protection against electrically-induced seizure at 100 mg/kg, ip after 4 hrs by 6Hz psychomotor seizure test; format: functional
Method in brief: (§5)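 Male CF-1 mice, compound suspended in 0.5% methylcellulose/water, given ip at 100 mg/kg; four mice per time point (0.25, 0.5, 1, 2, 4 h). Corneal stimulation with 0.2 ms monopolar rectangular pulses at 6 Hz for 3 s from a constant-current device, mice manually restrained. A mouse counted as protected if normal exploratory behaviour resumed within 10 s; motor impairment was noted alongside.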

Mus musculus [30] = experiment: Anticonvulsant activity in CF1 albino mouse assessed as protection against electrically-induced seizure at 100 mg/kg, ip after 0.25 hrs by 6Hz psychomotor seizure test; format: functional, organism-based; design: dose 100 mg/kg; method in brief: as §5
Mus musculus [31] = experiment: Anticonvulsant activity in CF1 albino mouse assessed as protection against electrically-induced seizure at 100 mg/kg, ip after 0.5 hrs by 6Hz psychomotor seizure test; format: functional, organism-based; design: dose 100 mg/kg; method in brief: as §5
Mus musculus [32] = experiment: Anticonvulsant activity in CF1 albino mouse assessed as protection against electrically-induced seizure at 100 mg/kg, ip after 2 hrs by 6Hz psychomotor seizure test; format: functional, organism-based; design: dose 100 mg/kg; method in brief: as §5
Mus musculus [33] = experiment: Anticonvulsant activity in CF1 albino mouse assessed as protection against electrically-induced seizure at 100 mg/kg, ip after 1 hr by 6Hz psychomotor seizure test; format: functional; details: route intraperitoneal; method in brief: as §5

| Structure (SMILES) | Activity (Mus musculus [1]) [mg/kg] | Activity (Mus musculus [2]) [mg/kg] | Activity (Mus musculus [3]) | Activity (Mus musculus [4]) | Activity (Mus musculus [5]) [mg/kg] | Activity (Mus musculus [6]) | ED50 (Rattus norvegicus [7]) [mg/kg] | Activity (Mus musculus [8]) [mg/kg] | Activity (Rattus norvegicus [9]) | Activity (Rattus norvegicus [11]) [%] | Activity (Mus musculus [12]) | Activity (Mus musculus [13]) [mg/kg] | PI (Rattus norvegicus [14]) | TD50 [15] [mg/kg] | Activity (Rattus norvegicus [16]) [%] | Activity (Mus musculus [17]) [mg/kg] | Activity (Rattus norvegicus [18]) [%] | Time (Rattus norvegicus [19]) [h] | ED50 (Rattus norvegicus [20]) [mg/kg] | Activity (Rattus norvegicus [21]) [%] | other results |
| --- | --- | --- | --- | --- | --- | --- | --- | --- | --- | --- | --- | --- | --- | --- | --- | --- | --- | --- | --- | --- | --- |
| O=C1NC2(CCc3ccccc3C2)C(=O)N1CN1CCN(c2cccc(Cl)c2)CC1 (stereo unspecified) | 30 | 30 | inactive | inactive | 100 | inactive |  |  |  |  |  |  |  |  |  |  |  |  |  |  |  |
| O=C1NC2(CCc3ccccc3C2)C(=O)N1CN1CCOCC1 (stereo unspecified) | 100 |  |  |  | 30 |  | > 250 | 100 | inactive | 100 | Non-toxic | 100 | >37.55 | 400 | 50 | 30 | 75 | 6 | 10.7 | 25 | IC50 [10]: Not Active |
| O=C1NC2(CCc3ccccc3C2)C(=O)N1CN1CCN(c2ccccc2)CC1 (stereo unspecified) | 300 | 300 | inactive | inactive | 30 | inactive |  |  | 25% | 100 |  |  | >256.78 | > 500 | 50 |  | 100 | 6 | 1.88 | 50 | IC50 ([10]; read-out: IC50): 9.35 µM |
| CCC1(C)CC(=O)NC1=O (stereo unspecified) [ETHOSUXIMIDE] |  |  |  | inactive |  |  | 167 | 100 |  |  | Non-toxic | 300 | >2.99 | > 500 |  |  |  |  | > 500 |  | Activity (Rattus norvegicus [22]): inactive; Activity (Rattus norvegicus [23]): inactive; Activity (Mus musculus [24]): inactive; Activity (Rattus norvegicus [25]): 25%; Activity (Rattus norvegicus [26]): 25%; Activity (Rattus norvegicus [27]): 50%; Activity (Mus musculus [28]): Non-toxic |
| O=C1CC2(CCc3ccccc3C2)C(=O)N1CN1CCN(Cc2ccccc2)CC1 (stereo unspecified) |  |  | inactive |  | 300 | inactive |  |  |  |  | Non-toxic |  |  |  |  | 300 |  |  |  |  | Activity (Mus musculus [29]): inactive; Activity (Mus musculus [30]): inactive; Activity (Mus musculus [31]): inactive; Activity (Mus musculus [32]): inactive; Activity (Mus musculus [33]): 25%; Activity (Mus musculus [28]): Non-toxic |
| O=C1NC2(CCc3ccccc3C2)C(=O)N1CN1CCN(c2cccc(C(F)(F)F)c2)CC1 (stereo unspecified) | 100 | 30 | inactive |  | 30 | inactive |  |  |  |  |  |  |  |  |  | 300 |  |  |  |  |  |
